Common to all, as to assay type: functional, cell-based
In assay [1] the test system is B16-F10. Put plainly: Antimetastatic activity against HT1080 and B16F10 cells in cell attachment assay; Low attachment activity.
The test system of assay [2] is B16-F10. Put plainly: Antimetastatic activity against HT1080 and B16F10 cells in cell attachment assay; Moderate attachment activity. In short, it runs like this: (§1)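 Peptide dissolved in water with a drop of acetic acid and dried overnight onto culture wells (amount given is quantity dried on plastic). Wells blocked with EMEM/3% BSA 30 min at 37 °C, then EMEM/0.02% BSA. HT-1080 or B16F10 cells (4 × 10⁴) added, 1 h at 37 °C, 5% CO₂. PBS wash; attached cells fixed, stained and counted (eight fields/well) or trypsinized and Coulter-counted; duplicate wells, mean ± SD.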

Assay [3] deals with B16-F10. The assay can be described thus: Antimetastatic activity against HT1080 and B16F10 cells in cell attachment assay; high attachment activity with about 70% of cells attached.
Assay [4] relates to B16-F10. The assay can be described thus: Antimetastatic activity against HT1080 and B16F10 cells in cell attachment assay; moderate attachment activity. The essentials: as §1
The subject of assay [5] is B16-F10. Put plainly: Antimetastatic activity against HT1080 and B16F10 cells in cell attachment assay; low attachment activity.
In assay [6] the test system is B16-F10. The assay can be described thus: Antimetastatic activity against HT1080 and B16F10 cells in cell attachment assay; high, but not maximal, attachment activity. In short, it runs like this: as §1
The subject of assay [7] is B16-F10. Put plainly: Antimetastatic activity against HT1080 and B16F10 cells in cell attachment assay; Moderat attachment activity. The essentials:
as §1

Square brackets hold non-standard residues; d marks the D form. Peptide text beside a SMILES is read from it. Phe(4-NH2) = Nc1ccc(C[C@H](N)C(=O)O)cc1; Phe(4-F) = N[C@@H](Cc1ccc(F)cc1)C(=O)O

Take `CC[C@H](C)[C@H](NC(=O)[C@H](N)Cc1ccc(O)cc1)C(=O)NCC(=O)N[C@@H](CO)C(=O)N[C@@H](CCCN=C(N)N)C(N)=O`: in assay [1], the Activity result is “Low attachment activity”. Consider `CC[C@H](C)[C@H](NC(=O)[C@@H](N)Cc1ccc(F)cc1)C(=O)NCC(=O)N[C@@H](CO)C(=O)N[C@@H](CCCN=C(N)N)C(N)=O` (H-[Phe(4-F)]IGSR-NH2), for which the Activity result in assay [2] is “Moderate attachment activity”.

H-CYIGSRYIGSRYIGSR-NH2: the Activity entry in assay [3] is listed as “high attachment activity with about 70% of cells attached”. Turning to `CC[C@H](C)[C@@H](C(=O)NCC(=O)N[C@@H](CO)C(=O)N[C@@H](CCCN=C(N)N)C(N)=O)N(C=O)C[C@@H](N)Cc1ccc(O)cc1`, the Activity result in assay [4] was “moderate attachment activity”. For the compound `CC[C@H](C)[C@@H](CNCC(=O)N[C@@H](CO)C(=O)N[C@@H](CCCN=C(N)N)C(N)=O)NC(=O)[C@@H](N)Cc1ccc(O)cc1`, in assay [5], the Activity result was “low attachment activity”. On to `CC[C@H](C)[C@H](NC(=O)[C@@H](N)Cc1ccc(O)cc1)C(=O)NCC(=O)N[C@@H](CO)CN[C@@H](CCCN=C(N)N)C(N)=O`, for which, in assay [1], the Activity result was “Low attachment activity”. With `CC[C@H](C)[C@H](NC(=O)[C@@H](N)Cc1ccc(O)cc1)C(=O)NCCN[C@@H](CO)C(=O)N[C@@H](CCCN=C(N)N)C(N)=O`, the Activity entry in assay [5] was “low attachment activity”. With `CC[C@H](C)[C@H](NC(=O)[C@@H](N)Cc1ccc(O)cc1)C(=O)NCC(=O)N[C@@H](CO)C(=O)N[C@@H](CCCN=C(N)N)C(N)=O`, the Activity entry in assay [1] is given as “Low attachment activity”.

On to `CC[C@H](C)[C@H](NC(=O)[C@@H](N)Cc1ccc(N)cc1)C(=O)NCC(=O)N[C@@H](CO)C(=O)N[C@@H](CCCN=C(N)N)C(N)=O` (H-[Phe(4-NH2)]IGSR-NH2), for which the Activity entry in assay [6] is reported as “high, but not maximal, attachment activity”. Take `CC[C@H](C)[C@H](NC(=O)[C@H](N)Cc1ccc(O)cc1)C(=O)NCC(=O)N[C@@H](CO)C(=O)N[C@@H](CCCN=C(N)N)C(=O)O` [LAMININ]: the Activity result in assay [3] is reported as “high attachment activity with about 70% of cells attached”. For the compound H-FIGSR-NH2, the Activity result in assay [1] was “Low attachment activity”. Turning to `CC[C@H](C)[C@H](NC[C@@H](N)Cc1ccc(O)cc1)C(=O)NCC(=O)N[C@@H](CO)C(=O)N[C@@H](CCCN=C(N)N)C(N)=O`, in assay [7], the Activity result is “Moderat attachment activity”.

The record behind these values is ChEMBL document CHEMBL1127359, “Synthetic laminin-like peptides and pseudopeptides as potential antimetastatic agents” (1994).
